Screening data as filed in PubChem BioAssay.
LYP act = LYP (human) phosphatase activation. Q9Y2R2. recombinant LYP, DiFMUP fluorescence; 0 = plate median, 100 = signal doubled. activation, % at 2 µM. hit rate 0.11% among 96,000. AID 697;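 active means activation at 2 µM above a set limit, the mean plus 5 SD, cut at about 37% in these data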
LYP inh 2 = inhibitors of human LYP (PTPN22) phosphatase | Q9Y2R2 | recombinant LYP catalytic domain, DiFMUP fluorescence | inhibition, % at 2 µM | hit rate 0.21% among 96,000 | AID 640;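 active means inhibition at 2 µM at or above a set limit, the screen mean plus 3 SD, cut at about 24% in these data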;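 further: 0% = DMSO with enzyme and 100% = enzyme fully blocked by orthovanadate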
PLK1 inh = PLK1 (human) kinase inhibition | hit rate 0.53% among 97,000 | AID 619 | inhibition, % at 10 µM | recombinant PLK1 kinase, TR-FRET peptide phosphorylation;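 active means inhibition of 50% or more in the single-concentration screen; inactive means inhibition below 50%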;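 further: 0% = DMSO max control and 100% = H-89 dihydrochloride min control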
Target sequence (P53350 whole entry, looked up): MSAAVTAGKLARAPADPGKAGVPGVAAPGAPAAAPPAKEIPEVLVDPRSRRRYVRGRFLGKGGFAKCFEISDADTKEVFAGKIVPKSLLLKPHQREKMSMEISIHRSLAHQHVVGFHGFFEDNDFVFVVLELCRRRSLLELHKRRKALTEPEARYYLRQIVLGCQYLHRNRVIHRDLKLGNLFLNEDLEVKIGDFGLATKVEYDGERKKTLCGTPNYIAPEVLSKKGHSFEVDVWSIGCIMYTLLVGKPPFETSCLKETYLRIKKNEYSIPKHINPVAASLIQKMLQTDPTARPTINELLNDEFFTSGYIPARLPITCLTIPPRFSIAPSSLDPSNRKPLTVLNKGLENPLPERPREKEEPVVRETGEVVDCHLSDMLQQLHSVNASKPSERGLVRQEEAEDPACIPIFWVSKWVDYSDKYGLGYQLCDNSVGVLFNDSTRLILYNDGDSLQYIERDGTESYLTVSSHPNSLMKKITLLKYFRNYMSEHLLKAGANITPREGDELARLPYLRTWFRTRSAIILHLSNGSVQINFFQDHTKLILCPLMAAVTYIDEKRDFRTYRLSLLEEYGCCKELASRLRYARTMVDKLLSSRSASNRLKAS
hDAT+cocaine = human DAT dopamine uptake with cocaine, either direction. LLC-PK1 hDAT cells, [14C]-dopamine uptake with cocaine IC80; actives deviate in either direction. B-score at 10 µM. hit rate 1.3% among 110,000;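 active means Z score or B-score, a plate-position-corrected score, falls beyond the plate's 99.7% confidence bounds, in either direction; inactive means both scores lie inside the 99.7% bounds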;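 further: scored against the spread of the other compound wells on the same plate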
Plk1 PBD FP = inhibitors of human Plk1 polo box domain binding; P53350; Plk1 PBD phosphopeptide binding, fluorescence polarization; inhibition, %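 (tested at about 20 µM)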; hit rate 0.13% among 97,000; in the data active means inhibition above about 34%, passing the limit was not always enough
Rev-RRE block = disrupts HIV-1 Rev binding to RRE RNA. Rev peptide-RRE RNA binding, FRET. inhibition, % at 8 µM. hit rate 0.79% among 97,000. AID 704;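 active means inhibition above the screen-wide mean plus 3 SD, cut at about 35% in these data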;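 further: 0% = median DMSO wells and 100% = median Neomycin B control wells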
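assay system = Cy5-tagged RRE RNA duplex with fluorescein-tagged Rev peptide | incubation = 5 + 15 min at 25 °C | also added = labelled Rev peptide | measure = % inhibition of FRET ratio versus controls | benchmarks = DMSO wells as 0% and neomycin B wells as 100% inhibition | measured by = FRET fluorescence readout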
PLK1 confirm = PLK1 (human) kinase inhibition, confirmed; recombinant PLK1 kinase, TR-FRET peptide phosphorylation; AID 744; hit rate 20% among 210; inhibition, % at 10 µM; shares compounds with PLK1 inh;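 active means inhibition at or above 50% in each of two repeat confirmation tests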;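 further: 0% = DMSO max control and 100% = H-89 kinase-blocked min control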
TR-FRET interf = counter-screen for Plk1 inhibitors: compound assay interference. 210 tested, under 10 active. shares compounds with PLK1 inh. Plk1 TR-FRET assay interference, compound added post-reaction. inhibition (interference), % at 10 µM;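 active means both duplicate runs show 50% or greater inhibition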;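 further: 0% = DMSO max control and 100% = H-89 min control inhibited reaction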
Starred values were filed as active, the others as inactive; / = not tested or not shown. This is a sample that favours compounds with a hit; in the whole collection about 2.7% have one here.

SMILES	LYP act	LYP inh 2	PLK1 inh	hDAT+cocaine	Plk1 PBD FP	Rev-RRE block	PLK1 confirm	TR-FRET interf
COc1ccccc1CCNCc1ccc(OC)c(OCc2ccccc2)c1	8	-4	-10	-0.019	8	10	/	/
COc1ccc(-c2c([C@H]3[C@H]4C=CC[C@@H](C)[C@@H]4C(=O)N3Cc3ccccc3)ccc3ccccc23)cc1OC	/	/	/	0.039	/	/	/	/
CCCCCCCN1C/C=C\C(c2ccc(OC)cc2)N(Cc2ccc(F)cc2)C(=O)[C@H]1Cc1ccccc1 (stereo not given in full)	/	/	/	0.88	/	/	/	/
O=C1C2C(C(=O)N1CCc1ccccc1)C1C=CC2C12CC2 (stereo not given)	-44	45*	-12	0.8	-2	3	/	/
Cc1ccc(C=Nc2ccc(N(C)C)cc2)o1	-1	0	6	0.12	17	-15	/	/
COc1cccc(NC(=O)CCN2CCC(C(N)=O)CC2)c1	-6	3	-3	-0.18	-23	13	/	/
COC(=O)c1ccccc1NC(=O)CSc1nc(N)cc(N)n1	/	/	71*	0.52	42	4	-5	-44
CCOc1c2ccc(C(=O)NCc3ccc(C)cc3)cc2nn1CCOC	-8	10	-10	0.11	-9	1	/	/
COc1cccc(-c2nnc3sc(-c4ccccc4)nn23)c1	/	/	/	0.47	/	/	/	/
COc1cc(CCN2C(=O)c3cccc4cccc(c34)C2=O)c(S(=O)(=O)NCCCO)cc1OC	-2	2	0	-0.89	-7	2	/	/
CCOC(=O)CSc1nc2ccccc2c(=O)[nH]1	/	/	72*	0.48	2	7	-9	-49
Cc1ccccc1Nc1nc(N)nc(CSc2nc3ccccc3c(=O)n2CCCO)n1	/	/	/	2.7*	/	/	/	/
Cc1ccccc1NC(=O)CCN1CCN(Cc2ccccc2)CC1	/	/	/	-1	/	/	/	/
COCCCNC(=O)c1ccc(CS(=O)(=O)c2ccc(Br)cc2)o1	/	/	75*	-0.15	-16	7	-6	-50
Cc1cc(-c2cc(N)n(-c3ccccc3)n2)c(C)n1C1CCCC1	-8	7	-24	2.1*	-17	0	/	/
Cc1ccc(N(C)C(=O)N2CCN(S(=O)(=O)c3ccc(C)cc3)CC2)cc1	/	/	72*	1.1	2	5	3	-50
N#Cc1c(N)nc2c3c(sc(=N)c2c1N)NC(=O)CC3c1ccccc1 (stereo not given)	-4	9	-23	0.09	-12	49*	/	/
Cc1ccc(C23CC4CC(CC(C(=O)N5CCOCC5)(C4)C2)C3)cc1	15	-15	-4	0.27	-1	11	/	/
O=C(NCCCN1CCOCC1)c1cc(-c2ccc3c(c2)OCO3)nc2ccccc12	/	/	72*	-0.72	28	0	-1	-51
CCOC(=O)N1CCC(Nc2c(NCCN3CCN(c4ccccc4F)CC3)c(=O)c2=O)CC1	-3	0	-2	1	-10	4	/	/
O=C(Nc1ncc2c(n1)-c1ccccc1CC2)c1ccc(Cl)cc1	4	-1	123*	0.2	-10	5	12	-46
Clc1ccc(C2=C3CCCCn4c(-c5ccccc5)c[n+](c43)C2)cc1	-24	26*	-21	-0.0032	-14	11	/	/
O=C(Nc1cccnc1)c1cnn2cccnc12	-7	8	76*	-0.4	1	5	63*	-52
Cc1cc(C)c2c(c1)-c1cc(C)nn1C(c1ccc3c(c1)OCO3)N2 (stereo not given)	2	-4	-8	-0.47	9	-1	/	/
COc1ccc(-c2cc(=O)[nH][nH]2)cc1	1	-1	0	0.01	-17	9	/	/
SMILES	LYP act	LYP inh 2	PLK1 inh	hDAT+cocaine	Plk1 PBD FP	Rev-RRE block	PLK1 confirm	TR-FRET interf
O=C(CSc1nnc(CNc2ccc(Cl)cc2)o1)Nc1nc2ccccc2s1	-1	0	56*	-0.027	-8	10	/	/
CCn1c(SCC(=O)N/N=C/C=C\c2ccccc2[N+](=O)[O-])nc2ccccc21	0	4	-2	0.71	5	1	/	/
CS(=O)(=O)N(CC(=O)N/N=C/c1cc([N+](=O)[O-])ccc1Cl)c1ccccc1	6	-9	-4	2*	-8	8	/	/
O=C(Nc1cccc(O)c1)c1cnn2cccnc12	7	-5	57*	-0.86	-6	3	/	/
COc1ccc(Nc2nnc(SCC(=O)c3cc(C)n(CC4CCCO4)c3C)s2)cc1 (stereo not given)	-4	6	-5	0.44	-26	2	/	/
COc1cc(/C=C(\C#N)c2nc3c(s2)CCCC3)ccc1O	10	-8	1	-0.42	-243	72*	/	/
COc1ccc(S(=O)(=O)N(C)CC(=O)Nc2ccccc2C(F)(F)F)cc1Cl	4	-2	-8	0.26	-17	16	/	/
Cc1cc(C)c(NC(=O)c2ccc(S(=O)(=O)N3CCOCC3)cc2)c(C)c1	/	/	72*	1.8	-3	6	-11	-48
COc1cc(/C=C(\C#N)c2[nH]nc(N)c2C#N)cc(OC)c1O	-5	6	78*	-0.34	-18	22	66*	-48
Cc1ccc(S(=O)(=O)/N=C(\CN2CCCCC2)N2CCOCC2)cc1	-3	1	-5	-0.36	-1	2	/	/
COc1ccc(OCC(O)COc2ccc(C(=O)O)cc2)cc1 (stereo not given)	18	-19	-11	2.7*	-7	4	/	/
O=C(/C=C/c1ccccc1)NC(NC(=S)Nc1cc(Cl)ccc1Cl)C(Cl)(Cl)Cl (stereo not given)	0	2	-8	-0.44	-6	12	/	/
CC1Cc2ccccc2N1C(=O)c1cnc2n(c1=O)CCS2 (stereo not given)	/	/	70*	0.58	8	9	-9	-53
C=CCc1c(C)nc(C)nc1N/N=C/c1ccc([N+](=O)[O-])cc1	-8	10	-9	0.74	3	16	/	/
CCOC(=O)C1=C(C)N(CCCC(=O)O)C(=O)NC1c1ccccc1OS(=O)(=O)c1ccc([N+](=O)[O-])cc1 (stereo not given)	/	/	/	-0.07	/	/	/	/
COc1ccc2cc3cc(C(=O)NC(C)C)oc3nc2c1	-2	2	-15	-8.2*	-24	5	/	/
Cc1ccc(/C=N/N2CCN(Cc3cccc4ccccc34)CC2)s1	/	/	-6	/	/	/	/	/
CCOC(=O)c1[nH]c(C)c(C(=O)NCCN2CCOCC2)c1C	/	/	74*	-1.1	-21	7	-10	-52
C=C[C@H]1[C@H](OC2OC(CO)C(O)C(O)C2O)OC=C(C(=O)OC)[C@H]1C[C@H]1CC(=O)C[C@H](CC(=O)CCc2ccc(O)cc2)O1 (stereo not given in full)	/	/	/	0.81	/	/	/	/
Fc1c(F)c(C(F)(F)F)c(F)c(F)c1N/N=C\c1cccs1	-9	10	-11	-0.26	17	18	/	/
